Measured values published in ChEMBL document CHEMBL2346608, “New annelated thieno[2,3-e][1,2,3]triazolo[1,5-a]pyrimidines, with potent anticancer activity, designed through VLAK protocol” (2013).

Tests used:
Format in all cases: functional
DU-145 = assay: Antiproliferative activity against human DU145 cells after 48 hrs by sulforhodamine B assay; details: DU-145, 48 h
Method in brief: (§1)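 Cells grown in RPMI 1640 with 5% FBS and 2 mM L-glutamine, plated at 5000–40,000 cells/well and preincubated 24 h at 37 °C, 5% CO2. Five drug concentrations (10-fold or ½-log dilutions from DMSO stocks) applied for 48 h. TCA-fixed (final 10% adherent, 16% suspension), SRB-stained, A515 read. Growth versus time-zero and control wells gave GI50, TGI, LC50.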

NCI/ADR-RES = assay: Antiproliferative activity against human NCI/ADR-RES cells after 48 hrs by sulforhodamine B assay; method in brief: as §1
NCI-H522 = assay: Antiproliferative activity against human NCI-H522 cells after 48 hrs by sulforhodamine B assay; details: NCI-H522, 48 h; method in brief: as §1
NCI-H23 = assay: Antiproliferative activity against human NCI-H23 cells after 48 hrs by sulforhodamine B assay; details: NCI-H23, 48 h; method in brief: as §1
HOP-62 = assay: Antiproliferative activity against human HOP62 cells after 48 hrs by sulforhodamine B assay; details: HOP-62, 48 h; method in brief: as §1
[1] = Antiproliferative activity against human EKVX cells after 48 hrs by sulforhodamine B assay; method in brief: as §1
UACC-62 = assay: Antiproliferative activity against human UACC62 cells after 48 hrs by sulforhodamine B assay; details: UACC-62, 48 h
Method in brief: (§2)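 Cells in RPMI 1640 with 5% FBS and 2 mM L-glutamine were seeded at 5000–40,000/well according to doubling time and preincubated 24 h at 37 °C in 5% CO2. Time-zero plates were TCA-fixed when drug was added. Five 10-fold or ½-log dilutions from DMSO stocks were added for 48 h. After SRB staining, A515 was read and GI50 derived from [(Ti−Tz)/(C−Tz)]×100 = 50.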

SK-MEL-28 = assay: Antiproliferative activity against human SK-MEL-28 cells after 48 hrs by sulforhodamine B assay; details: SK-MEL-28, 48 h; method in brief: as §1
MDA-MB-435 = assay: Antiproliferative activity against human MDA-MB-435 cells after 48 hrs by sulforhodamine B assay; details: MDA-MB-435, 48 h; method in brief: as §1
LOX IMVI = assay: Antiproliferative activity against human LOXIMVI cells after 48 hrs by sulforhodamine B assay; method in brief: as §1
RPMI-8226 = assay: Antiproliferative activity against human RPMI8226 cells after 48 hrs by sulforhodamine B assay; details: RPMI-8226, 48 h; method in brief: as §1
K562 = assay: Antiproliferative activity against human K562 cells after 48 hrs by sulforhodamine B assay; details: K562, 48 h; method in brief: as §1
MOLT-4 = assay: Antiproliferative activity against human MOLT4 cells after 48 hrs by sulforhodamine B assay; details: MOLT-4, 48 h; method in brief: as §1
CCRF-CEM = assay: Antiproliferative activity against human CCRF-CEM cells after 48 hrs by sulforhodamine B assay; method in brief: as §1
SW-620 = assay: Antiproliferative activity against human SW620 cells after 48 hrs by sulforhodamine B assay; details: SW-620, 48 h; method in brief: as §2
KM12 = assay: Antiproliferative activity against human KM12 cells after 48 hrs by sulforhodamine B assay; details: KM12, 48 h; method in brief: as §1
HT-29 = assay: Antiproliferative activity against human HT-29 cells after 48 hrs by sulforhodamine B assay; details: HT-29, 48 h; method in brief: as §1
HCT-116 = assay: Antiproliferative activity against human HCT116 cells after 48 hrs by sulforhodamine B assay; details: HCT-116, 48 h; method in brief: as §1
COLO 205 = assay: Antiproliferative activity against human COLO205 cells after 48 hrs by sulforhodamine B assay; details: COLO 205, 48 h; method in brief: as §1
SF-539 = assay: Antiproliferative activity against human SF539 cells after 48 hrs by sulforhodamine B assay; details: SF-539, 48 h; method in brief: as §1
SNB-19 = assay: Antiproliferative activity against human SNB19 cells after 48 hrs by sulforhodamine B assay; details: SNB-19, 48 h; method in brief: as §1
SF-268 = assay: Antiproliferative activity against human SF268 cells after 48 hrs by sulforhodamine B assay; details: SF-268, 48 h; method in brief: as §1
T47D = assay: Antiproliferative activity against human T47D cells after 48 hrs by sulforhodamine B assay; method in brief: as §2
[2] = Antiproliferative activity against human Hs 578T cells after 48 hrs by sulforhodamine B assay; method in brief: as §1
TK-10 = assay: Antiproliferative activity against human TK10 cells after 48 hrs by sulforhodamine B assay; details: TK-10, 48 h; method in brief: as §2
UO-31 = assay: Antiproliferative activity against human UO31 cells after 48 hrs by sulforhodamine B assay; details: UO-31, 48 h; method in brief: as §2
SN12C = assay: Antiproliferative activity against human SN12C cells after 48 hrs by sulforhodamine B assay; method in brief: as §1
RXF 393 = assay: Antiproliferative activity against human RXF393 cells after 48 hrs by sulforhodamine B assay; details: RXF 393, 48 h; method in brief: as §1
ACHN = assay: Antiproliferative activity against human ACHN cells after 48 hrs by sulforhodamine B assay; method in brief: as §1
786-0 = assay: Antiproliferative activity against human 786-0 cells after 48 hrs by sulforhodamine B assay; details: 786-0, 48 h; method in brief: as §1
[3] = read-out: pLC50 (the source's name) (converted)

With `O=C(CCCn1c(=O)c2sc3ncccc3c2n2nnc(-c3ccccc3)c12)NCCc1c[nH]cn1` the GI50 (DU-145) was 2.75 µM, the LC50 (DU-145) was 61.7 µM and the TGI (DU-145; read-out: pTGI (converted)) was 19.5 µM. It also gave a GI50 (NCI/ADR-RES) of 33.9 µM, an LC50 (NCI/ADR-RES) of over 100 µM and a TGI (NCI/ADR-RES; read-out: pTGI (converted)) of over 100 µM. The GI50 (NCI-H522) was 2.95 µM, the LC50 (NCI-H522) was 60.3 µM and the TGI (NCI-H522; read-out: pTGI (converted)) was 22.9 µM. The GI50 (NCI-H23) was 14.5 µM, the LC50 (NCI-H23) was 70.8 µM and the TGI (NCI-H23; read-out: pTGI (converted)) was 32.4 µM. It also gave a GI50 (HOP-62) of 16.6 µM, an LC50 (HOP-62) of 61.7 µM and a TGI (HOP-62; read-out: pTGI (converted)) of 31.6 µM. It also gave a GI50 [1] of 15.1 µM, an LC50 [1] of over 100 µM and a TGI ([1]; read-out: pTGI (converted)) of 44.7 µM. The GI50 (UACC-62) was 15.8 µM, the LC50 (concentration killing 50% of cells) (UACC-62) was 57.5 µM and the TGI (UACC-62; read-out: pTGI (converted)) was 30.2 µM. The GI50 (SK-MEL-28) was 17 µM, the LC50 (SK-MEL-28) was 72.4 µM and the TGI (SK-MEL-28; read-out: pTGI (converted)) was 34.7 µM. For the same compound, the GI50 (MDA-MB-435) was 0.49 µM, the LC50 (MDA-MB-435) was over 100 µM and the TGI (MDA-MB-435; read-out: pTGI (converted)) was 20.4 µM. It also gave a GI50 (LOX IMVI) of 12.3 µM, a CC50 (LOX IMVI; [3]) of 57.5 µM and a TGI (LOX IMVI; read-out: pTGI (converted)) of 26.3 µM. For the same compound, the GI50 (RPMI-8226) was 5.13 µM, the CC50 (RPMI-8226; [3]) was over 100 µM and the TGI (RPMI-8226; read-out: pTGI (converted)) was 35.5 µM. It also gave a GI50 (K562) of 0.309 µM, an LC50 (concentration killing 50% of cells) (K562) of over 100 µM and a TGI (K562; read-out: pTGI (converted)) of 15.5 µM. The GI50 (MOLT-4) was 2.24 µM, the LC50 (MOLT-4) was over 100 µM and the TGI (MOLT-4; read-out: pTGI (converted)) was 24 µM. It also gave a GI50 (CCRF-CEM) of 0.224 µM, an LC50 (CCRF-CEM) of over 100 µM and a TGI (CCRF-CEM; read-out: pTGI (converted)) of 4.47 µM. It also gave a GI50 (SW-620) of 0.331 µM, an LC50 (SW-620) of 61.7 µM and a TGI (SW-620; read-out: pTGI (converted)) of 14.5 µM. The GI50 (KM12) was 1.91 µM, the LC50 (KM12) was 83.2 µM and the TGI (KM12; read-out: pTGI (converted)) was 24 µM. It also gave a GI50 (HT-29) of 3.89 µM, an LC50 (HT-29) of over 100 µM and a TGI (HT-29; read-out: pTGI (converted)) of 55 µM. For the same compound, the GI50 (HCT-116) was 0.38 µM, the LC50 (HCT-116) was 38.9 µM and the TGI (HCT-116; read-out: pTGI (converted)) was 10 µM. For the same compound, the GI50 (COLO 205) was 6.31 µM, the LC50 (COLO 205) was 58.9 µM and the TGI (COLO 205; read-out: pTGI (converted)) was 23.4 µM. For the same compound, the GI50 (SF-539) was 0.316 µM, the LC50 (SF-539) was 53.7 µM and the TGI (SF-539; read-out: pTGI (converted)) was 14.8 µM. It also gave a GI50 (SNB-19) of 10.7 µM, an LC50 (SNB-19) of over 100 µM and a TGI (SNB-19; read-out: pTGI (converted)) of 33.9 µM. The GI50 (SF-268) was 11.7 µM, the LC50 (SF-268) was 72.4 µM and the TGI (SF-268; read-out: pTGI (converted)) was 28.8 µM. For the same compound, the GI50 (T47D) was 1.86 µM, the LC50 (T47D) was 64.6 µM and the TGI (T47D; read-out: pTGI (converted)) was 21.4 µM. It also gave a GI50 [2] of 11.2 µM, an LC50 [2] of 87.1 µM and a TGI ([2]; read-out: pTGI (converted)) of 31.6 µM. It also gave a GI50 (TK-10) of 13.5 µM, an LC50 (TK-10) of 57.5 µM and a TGI (TK-10; read-out: pTGI (converted)) of 28.2 µM. It also gave a GI50 (UO-31) of 11.7 µM, an LC50 (UO-31) of 60.3 µM and a TGI (UO-31; read-out: pTGI (converted)) of 26.9 µM. For the same compound, the GI50 (SN12C) was 0.331 µM, the LC50 (SN12C) was 41.7 µM and the TGI (SN12C; read-out: pTGI (converted)) was 13.5 µM. It also gave a GI50 (RXF 393) of 14.8 µM, an LC50 (RXF 393) of 77.6 µM and a TGI (RXF 393; read-out: pTGI (converted)) of 33.9 µM. For the same compound, the GI50 (ACHN) was 15.5 µM, the LC50 (50% lethal concentration) (ACHN) was 63.1 µM and the TGI (ACHN; read-out: pTGI (converted)) was 30.9 µM. It also gave a GI50 (786-0) of 12.6 µM, a CC50 (786-0; [3]) of 52.5 µM and a TGI (786-0; read-out: pTGI (converted)) of 25.7 µM.
